The term pKi denotes −log10 of the Ki, conventionally taken in molar units. A higher pKi goes with a low Ki. Broadly, the pEC50 is the negative decadic logarithm of the EC50, by convention in mol/L. Read a high pEC50 as a low EC50.

The structures appear in SMILES notation. pEC50, pKi: −log10 of the molar value.

T2 sequence (P14416 whole entry): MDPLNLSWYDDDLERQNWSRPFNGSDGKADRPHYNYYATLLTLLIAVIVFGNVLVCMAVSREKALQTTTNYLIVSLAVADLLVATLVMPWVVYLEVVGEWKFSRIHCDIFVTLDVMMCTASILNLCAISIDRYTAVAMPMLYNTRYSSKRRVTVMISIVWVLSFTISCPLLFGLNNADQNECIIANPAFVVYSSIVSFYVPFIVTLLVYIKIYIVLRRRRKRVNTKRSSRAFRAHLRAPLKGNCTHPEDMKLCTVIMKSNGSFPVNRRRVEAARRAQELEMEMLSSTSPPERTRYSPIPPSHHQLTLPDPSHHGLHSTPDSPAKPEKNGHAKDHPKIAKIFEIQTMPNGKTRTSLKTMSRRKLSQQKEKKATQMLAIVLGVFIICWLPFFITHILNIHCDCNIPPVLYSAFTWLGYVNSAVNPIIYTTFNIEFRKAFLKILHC
D(1A) dopamine receptor, sequence (P21728 whole entry): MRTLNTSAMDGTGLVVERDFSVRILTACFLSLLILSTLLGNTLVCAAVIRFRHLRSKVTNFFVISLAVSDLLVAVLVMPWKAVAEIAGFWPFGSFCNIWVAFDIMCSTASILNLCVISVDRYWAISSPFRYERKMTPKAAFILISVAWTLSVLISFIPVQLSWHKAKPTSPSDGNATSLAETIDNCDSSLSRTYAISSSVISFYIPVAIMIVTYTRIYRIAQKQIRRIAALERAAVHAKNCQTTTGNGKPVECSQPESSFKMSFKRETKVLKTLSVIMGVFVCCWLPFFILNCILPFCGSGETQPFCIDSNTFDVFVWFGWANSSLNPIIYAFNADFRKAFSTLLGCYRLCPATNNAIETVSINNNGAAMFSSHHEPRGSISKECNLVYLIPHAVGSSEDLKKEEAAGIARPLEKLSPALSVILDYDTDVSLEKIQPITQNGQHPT
5-hydroxytryptamine receptor 2A, sequence (P28223 whole entry): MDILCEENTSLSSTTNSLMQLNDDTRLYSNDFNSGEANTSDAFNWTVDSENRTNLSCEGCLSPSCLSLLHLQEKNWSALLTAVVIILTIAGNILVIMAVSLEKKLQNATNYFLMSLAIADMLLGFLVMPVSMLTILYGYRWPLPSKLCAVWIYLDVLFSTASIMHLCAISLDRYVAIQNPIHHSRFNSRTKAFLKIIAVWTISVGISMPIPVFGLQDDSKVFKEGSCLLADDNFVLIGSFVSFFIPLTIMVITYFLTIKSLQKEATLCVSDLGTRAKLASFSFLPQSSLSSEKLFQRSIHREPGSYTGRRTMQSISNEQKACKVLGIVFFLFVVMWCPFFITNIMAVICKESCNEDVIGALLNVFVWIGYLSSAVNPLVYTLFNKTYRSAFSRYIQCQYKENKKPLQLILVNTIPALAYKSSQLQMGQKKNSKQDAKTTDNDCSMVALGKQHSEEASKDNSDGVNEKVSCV
D(3) dopamine receptor (Homo sapiens), P35462 [L89K], sequence (P35462 as listed by the source): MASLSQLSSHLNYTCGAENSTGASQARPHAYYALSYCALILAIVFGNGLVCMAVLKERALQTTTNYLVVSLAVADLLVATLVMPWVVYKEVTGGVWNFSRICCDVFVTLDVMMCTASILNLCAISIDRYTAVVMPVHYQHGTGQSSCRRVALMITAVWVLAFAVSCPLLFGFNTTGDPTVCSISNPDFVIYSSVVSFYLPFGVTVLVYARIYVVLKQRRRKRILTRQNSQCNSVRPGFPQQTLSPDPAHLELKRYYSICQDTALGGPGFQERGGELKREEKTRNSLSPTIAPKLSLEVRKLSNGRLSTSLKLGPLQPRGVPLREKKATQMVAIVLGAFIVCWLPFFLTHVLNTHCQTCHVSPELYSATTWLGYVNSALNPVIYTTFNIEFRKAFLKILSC
D(3) dopamine receptor (Homo sapiens, UniProt P35462, L89K), sequence (P35462 as listed by the source L89K): as the sequence (P35462 as listed by the source) above

The first experiment addresses 5-hydroxytryptamine receptor 2A (Homo sapiens, UniProt P28223). The experiment is described as follows: Displacement of [3H]ketanserin from human 5HT2A receptor expressed in HEK293 cell membranes. Summed up:
(§1)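 Homogenates from HEK 293 cells transiently transfected (calcium phosphate) with the human receptor gene in pcDNA3.1. [³H]SCH23390 at 0.3–0.7 nM (D1) or 0.4–0.5 nM (D5); [³H]ketanserin at 0.3–0.5 nM (5-HT2A). Competition curves fitted by non-linear regression, EC50 converted to Ki via Cheng–Prusoff.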
`CCCN(CCNC(=O)/C=C/c1ccc(F)cc1)C1Cc2ccccc2C1` had a pKi of 6.68.
Same read-out and setting: to `CCCN(CCCCNC(=O)/N=N/c1ccc(F)cc1)C1Cc2ccccc2C1` belongs 6.26; to `CCCN(CCNC(=O)/N=N/c1cc(F)c(F)c(F)c1)C1Cc2ccccc2C1`, 6.29; to `CCCN(CCCCNC(=O)/C=C/c1ccc(F)cc1)C1Cc2ccccc2C1`, 7.05.

Molecular target in a further experiment: not listed separately
The experiment is described as follows: Displacement of [3H]prazosin from porcine cerebral cortex alpha1 adrenoceptor. The experiment is classed as tissue-based, Sus scrofa. (In general: Loss of bound radioactivity is the signal in a displacement assay; it reports binding, not function.)
`CCCN(CCNC(=O)/C=C/c1ccc(F)cc1)C1Cc2ccccc2C1` had a negative logarithm of the Ki (pKi) of 7.24.
Same read-out and setting: with `COc1ccccc1N1CCN(CCCCNC(=O)/N=N/c2ccc(F)cc2)CC1` the figure was 8.28; with `CCCN(CCCCNC(=O)/N=N/c1ccc(F)cc1)C1Cc2ccccc2C1`, 6.77.
Consider `CCCN(CCNC(=O)/N=N/c1cc(F)c(F)c(F)c1)C1Cc2ccccc2C1`, for which the negative-log Ki (pKi) is 6.05. This pKi lies 0.72 log units lower than the previous one.
On to `CCCN(CCCCNC(=O)/C=C/c1ccc(F)cc1)C1Cc2ccccc2C1`, for which the pKi was 6.92.

The species named for the next experiment is Homo sapiens. The experiment is described as follows: Selectivity index, ratio of Ki for human dopamine D2 long receptor to Ki for human dopamine D3 receptor. Summed up: (§2)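 Ratio of Ki at D2long or D2short to Ki at D3, with both Ki values from [³H]spiperone competition on CHO membranes stably expressing the human receptors.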
`CCCN(CCNC(=O)/C=C/c1ccc(F)cc1)C1Cc2ccccc2C1`: the Ratio Ki was found to be 3.1.
Still for that read-out and setting: with `COc1ccccc1N1CCN(CCCCNC(=O)/N=N/c2ccc(F)cc2)CC1` the figure was 13; with `CCCN(CCCCNC(=O)/N=N/c1ccc(F)cc1)C1Cc2ccccc2C1`, 27.
On to `CCCN(CCNC(=O)/N=N/c1cc(F)c(F)c(F)c1)C1Cc2ccccc2C1`, for which the Ratio Ki was 1.3.
The same measure, in the same setting: to `CCCN(CCCCNC(=O)/C=C/c1ccc(F)cc1)C1Cc2ccccc2C1` belongs 61.

For another experiment, the species on record is Homo sapiens. The experiment is described as follows: Selectivity index, ratio of Ki for human dopamine D2 short receptor to Ki for human dopamine D3 receptor. Summed up: as §2
As to `CCCN(CCNC(=O)/C=C/c1ccc(F)cc1)C1Cc2ccccc2C1`, the Ratio Ki was found to be 0.93.
Same read-out and setting: to `COc1ccccc1N1CCN(CCCCNC(=O)/N=N/c2ccc(F)cc2)CC1` belongs 11.
Same read-out and setting: to `CCCN(CCCCNC(=O)/N=N/c1ccc(F)cc1)C1Cc2ccccc2C1` belongs 42; to `CCCN(CCNC(=O)/N=N/c1cc(F)c(F)c(F)c1)C1Cc2ccccc2C1`, 0.84.
The same measure, in the same setting: to `CCCN(CCCCNC(=O)/C=C/c1ccc(F)cc1)C1Cc2ccccc2C1` belongs 9.4.

A further experiment deals with T1, D(3) dopamine receptor (Homo sapiens, UniProt P35462). The experiment is described as follows: Activation of wild type human dopamine D3 receptor expressed in HEK293 cells co-expressing GaqG66Di5- incubated for 120 mins by scintillation counting based myo-[3H]inositol phosphate accumulation assay. In kind it is functional, cell-based.
T1 sequence (P35462 whole entry): as the sequence (P35462 as listed by the source) above, with S9G, K89L counted along it
Compound `CCCN(CCCCNC(=O)/N=N/c1ccc(F)cc1)C1Cc2ccccc2C1` showed a pEC50 of 8.59.

The next experiment deals with T1, D(3) dopamine receptor. The experiment is described as follows: Activation of wild type human dopamine D3 receptor expressed in HEK293 cells co-expressing GaqG66Di5- incubated for 120 mins by scintillation counting based myo-[3H]inositol phosphate accumulation assay relative to quinpirole. In kind it is functional, cell-based. The essentials: (§3)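 HEK293T cells transiently co-transfected with human D3 (wild type or L89K mutant) plus GαqG66Di5; 24 h later seeded and labelled with myo-[³H]inositol. Next day, compounds in Tris/EDTA/MgCl2/DTT buffer pH 7.4 with 10 mM LiCl for 120 min at 37 °C. Total IP isolated by anion exchange and counted by scintillation; expressed as fold over basal (unstimulated = 1).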
With `CCCN(CCCCNC(=O)/N=N/c1ccc(F)cc1)C1Cc2ccccc2C1`, the Efficacy amounted to 84%.

A further experiment concerns the target D(3) dopamine receptor (Homo sapiens, UniProt P35462, L89K). The experiment is described as follows: Activation of human dopamine D3 receptor L89K mutant expressed in HEK293 cells co-expressing GaqG66Di5- incubated for 120 mins by scintillation counting based myo-[3H]inositol phosphate accumulation assay. The experiment is classed as functional, cell-based.
The compound `CCCN(CCCCNC(=O)/N=N/c1ccc(F)cc1)C1Cc2ccccc2C1` showed a negative logarithm of the EC50 (pEC50) of 7.17.

Another experiment deals with D(3) dopamine receptor (Homo sapiens), P35462 [L89K]. The experiment is described as follows: Activation of human dopamine D3 receptor L89K mutant expressed in HEK293 cells co-expressing GaqG66Di5- incubated for 120 mins by scintillation counting based myo-[3H]inositol phosphate accumulation assay relative to control. The experiment is classed as functional, cell-based. The essentials:
as §3
`CCCN(CCCCNC(=O)/N=N/c1ccc(F)cc1)C1Cc2ccccc2C1` yielded an Efficacy of 81%.

A further experiment deals with D(1A) dopamine receptor (Homo sapiens, UniProt P21728). The experiment is described as follows: Displacement of [3H]SCH23390 from human dopamine D1 receptor expressed in HEK293 cell membranes. The essentials:
as §1
As to `CCCN(CCNC(=O)/C=C/c1ccc(F)cc1)C1Cc2ccccc2C1`, the negative-log Ki (pKi) was 5.66.
Regarding `CCCN(CCCCNC(=O)/N=N/c1ccc(F)cc1)C1Cc2ccccc2C1`, the pKi was 5.48.
Turning to `CCCN(CCNC(=O)/N=N/c1cc(F)c(F)c(F)c1)C1Cc2ccccc2C1`, the pKi was 5.59.
On the same count and under the same terms, with `CCCN(CCCCNC(=O)/C=C/c1ccc(F)cc1)C1Cc2ccccc2C1` the figure was 5.89.

The target of a further experiment is D(1B) dopamine receptor (Homo sapiens, UniProt P21918). The experiment is described as follows: Displacement of [3H]SCH23390 from human dopamine D5 receptor expressed in HEK293 cell membranes. The essentials: as §1
D(1B) dopamine receptor, sequence (P21918 whole entry): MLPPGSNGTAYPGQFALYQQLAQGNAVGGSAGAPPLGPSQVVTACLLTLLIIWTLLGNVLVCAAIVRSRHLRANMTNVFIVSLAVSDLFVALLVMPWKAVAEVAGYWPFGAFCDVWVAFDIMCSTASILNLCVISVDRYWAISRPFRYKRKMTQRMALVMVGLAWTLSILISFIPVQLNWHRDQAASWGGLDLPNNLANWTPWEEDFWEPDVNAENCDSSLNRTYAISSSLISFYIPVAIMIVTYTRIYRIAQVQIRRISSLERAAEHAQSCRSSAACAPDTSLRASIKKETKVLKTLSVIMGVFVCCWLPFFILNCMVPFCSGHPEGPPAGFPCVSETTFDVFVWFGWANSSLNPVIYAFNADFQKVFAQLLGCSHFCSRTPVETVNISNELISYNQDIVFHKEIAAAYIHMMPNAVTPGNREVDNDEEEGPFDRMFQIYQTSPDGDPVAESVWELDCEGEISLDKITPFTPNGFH
Regarding `CCCN(CCNC(=O)/C=C/c1ccc(F)cc1)C1Cc2ccccc2C1`, the negative-log Ki (pKi) was 4.96.
On the same count and under the same terms, to `CCCN(CCCCNC(=O)/N=N/c1ccc(F)cc1)C1Cc2ccccc2C1` belongs 5.15; to `CCCN(CCNC(=O)/N=N/c1cc(F)c(F)c(F)c1)C1Cc2ccccc2C1`, 5.42.
Same read-out and setting: with `CCCN(CCCCNC(=O)/C=C/c1ccc(F)cc1)C1Cc2ccccc2C1` the figure was 5.54.

Another experiment concerns the target T2, D(2) dopamine receptor (Homo sapiens, UniProt P14416). The experiment is described as follows: Displacement of [3H]spiperone from human dopamine D2 long receptor expressed in CHO cell membranes. Summed up: (§4)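 Membranes of CHO cells stably expressing each human receptor; [³H]spiperone final 0.1–0.2 nM (D2long), 0.2 nM (D2short), 0.2–0.4 nM (D3), 0.15–0.35 nM (D4.4), set by K_D. Protein per well 4–6, 1–4, 1–6 and 5–6 µg respectively. EC50 from competition curves by non-linear regression, converted to Ki with Cheng–Prusoff; Ki mean of 3–7 independent experiments in triplicate.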
Turning to `CCCN(CCNC(=O)/C=C/c1ccc(F)cc1)C1Cc2ccccc2C1`, the pKi is 7.37.
On the same count and under the same terms, to `CCCN(CCCCNC(=O)/N=N/c1ccc(F)cc1)C1Cc2ccccc2C1` belongs 7.64; to `CCCN(CCNC(=O)/N=N/c1cc(F)c(F)c(F)c1)C1Cc2ccccc2C1`, 6.96.
On to `CCCN(CCCCNC(=O)/C=C/c1ccc(F)cc1)C1Cc2ccccc2C1`, for which the negative logarithm of the Ki (pKi) was 7.72.

Another experiment addresses T2, D(2) dopamine receptor. The experiment is described as follows: Displacement of [3H]spiperone from human dopamine D2 short receptor expressed in CHO cell membranes. The essentials:
as §4
`CCCN(CCNC(=O)/C=C/c1ccc(F)cc1)C1Cc2ccccc2C1`: the pKi was 7.89.
Regarding `COc1ccccc1N1CCN(CCCCNC(=O)/N=N/c2ccc(F)cc2)CC1`, the negative-log Ki (pKi) was 7.47.
For `CCCN(CCCCNC(=O)/N=N/c1ccc(F)cc1)C1Cc2ccccc2C1`, the pKi is 7.44.
Same read-out and setting: to `CCCN(CCNC(=O)/N=N/c1cc(F)c(F)c(F)c1)C1Cc2ccccc2C1` belongs 7.14; to `CCCN(CCCCNC(=O)/C=C/c1ccc(F)cc1)C1Cc2ccccc2C1`, 8.54.

A further experiment deals with T1, D(3) dopamine receptor. The experiment is described as follows: Displacement of [3H]spiperone from human dopamine D3 receptor expressed in CHO cell membranes. Summed up: as §4
Consider `CCCN(CCNC(=O)/C=C/c1ccc(F)cc1)C1Cc2ccccc2C1`, for which the negative logarithm of the Ki (pKi) was 7.85.
Same read-out and setting: with `COc1ccccc1N1CCN(CCCCNC(=O)/N=N/c2ccc(F)cc2)CC1` the figure was 8.52.
As for `CCCN(CCCCNC(=O)/N=N/c1ccc(F)cc1)C1Cc2ccccc2C1`, the pKi was 9.07.
The same measure, in the same setting: to `CCCN(CCNC(=O)/N=N/c1cc(F)c(F)c(F)c1)C1Cc2ccccc2C1` belongs 7.06; to `CCCN(CCCCNC(=O)/C=C/c1ccc(F)cc1)C1Cc2ccccc2C1`, 9.51.

The next experiment has as its target T3, D(4) dopamine receptor (Homo sapiens, UniProt P21917).
T3 sequence (P21917 whole entry): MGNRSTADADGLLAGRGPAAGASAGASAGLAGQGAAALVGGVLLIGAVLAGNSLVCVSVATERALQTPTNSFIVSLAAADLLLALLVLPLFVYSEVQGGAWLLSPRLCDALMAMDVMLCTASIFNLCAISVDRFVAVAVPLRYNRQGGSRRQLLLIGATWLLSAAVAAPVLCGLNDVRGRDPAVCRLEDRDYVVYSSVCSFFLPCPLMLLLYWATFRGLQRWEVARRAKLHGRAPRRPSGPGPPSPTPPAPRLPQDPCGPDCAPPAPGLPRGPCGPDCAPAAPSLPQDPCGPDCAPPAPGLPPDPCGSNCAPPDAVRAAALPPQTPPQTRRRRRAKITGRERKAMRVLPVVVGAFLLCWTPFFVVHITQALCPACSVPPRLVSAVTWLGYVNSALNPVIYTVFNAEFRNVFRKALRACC
The experiment is described as follows: Displacement of [3H]spiperone from human dopamine D4.4 receptor expressed in CHO cell membranes. Summed up: as §4
In the case of `CCCN(CCNC(=O)/C=C/c1ccc(F)cc1)C1Cc2ccccc2C1`, the negative-log Ki (pKi) is 8.85.
On the same count and under the same terms, to `CCCN(CCCCNC(=O)/N=N/c1ccc(F)cc1)C1Cc2ccccc2C1` belongs 7.47.
For `CCCN(CCNC(=O)/N=N/c1cc(F)c(F)c(F)c1)C1Cc2ccccc2C1`, the pKi was 8.00.
Same read-out and setting: with `CCCN(CCCCNC(=O)/C=C/c1ccc(F)cc1)C1Cc2ccccc2C1` the figure was 7.80.

Molecular target in the next experiment: not listed separately
The experiment is described as follows: Displacement of [3H][…] from porcine cerebral cortex 5HT1A receptor. In kind it is tissue-based, Sus scrofa. Summed up: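 Porcine cerebral cortex homogenates as receptor source; [³H][…] at 0.2–0.33 nM for 5-HT1A. Protein measured by Lowry against bovine serum albumin. Competition curves fitted by non-linear regression, EC50 converted to Ki via Cheng–Prusoff.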
`CCCN(CCNC(=O)/C=C/c1ccc(F)cc1)C1Cc2ccccc2C1` had a pKi of 8.37.
The same measure, in the same setting: with `COc1ccccc1N1CCN(CCCCNC(=O)/N=N/c2ccc(F)cc2)CC1` the figure was 8.48; with `CCCN(CCCCNC(=O)/N=N/c1ccc(F)cc1)C1Cc2ccccc2C1`, 8.24.
As for `CCCN(CCNC(=O)/N=N/c1cc(F)c(F)c(F)c1)C1Cc2ccccc2C1`, the negative logarithm of the Ki (pKi) was 8.48.
Still for that read-out and setting: with `CCCN(CCCCNC(=O)/C=C/c1ccc(F)cc1)C1Cc2ccccc2C1` the figure was 8.30.

For the origin of these results see ChEMBL document CHEMBL3588764, “Fluoro-substituted phenylazocarboxamides: Dopaminergic behavior and N-arylating properties for irreversible binding” (Bioorg Med Chem, 2015).
